This passage reports inhibition results from PubChem BioAssay AID1885 (Broad Institute, 2009).

The campaign covered roughly 300,000 compounds. About 4,400 (1.5%) were called active.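 Rule for the calls: active = mean inhibition across valid replicates above about 55% (limit read from the data); inconclusive = mean below that limit but half or more replicates reach it; inactive = mean below it, under half of replicates reach it.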 Shown is part of a subset that was picked to be rich in actives.

This assay in a line: Trypanosoma cruzi replication blockers in host cells – luminescence, NIH3T3 host cells, primary screen (AID 1885).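 Note: signal also drops with host cell toxicity which is not excluded here; 0% = plate median of DMSO wells and 100% = zero luminescence signal; higher percent means less beta-gal luminescence so fewer parasites.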 To be noted: T. cruzi beta-gal in NIH3T3, luminescence, 90 h; stronger effect = higher value; concentration not given here. The essentials: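 Test system: β-gal T. cruzi (Tulahuen C4) inside NIH/3T3 cells / Quantity: 5,000 cells/well / Measured by: luminescence from GalScreen with 0.05% NP40, read after 60 min / Medium: DMEM plus 2% FBS / Measure: parasite load inhibition, % / Reagent: Tulahuen C4 trypomastigotes, 5000/well / Schedule: co-culture of at least 90 h after 3 h attachment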
In general, inhibition refers to the change of the read-out against control, counted positive when it falls. Consider `O=C(N/N=C/c1cccc([N+](=O)[O-])c1)c1ccncc1`, for which the inhibition is -13.8% (inactive).

As to `O=C(COC(=O)c1ccccc1Br)Nc1nnc(-c2ccccc2)o1`, the inhibition is 1.76% (inactive).

For `O=C(NC1CCCC1)C1CC(=O)N(c2ccc(F)cc2)C1` (centres undefined), the inhibition was 5.96% (inactive).

Regarding `CCN(CC)CCCSc1nc2ccccc2s1`, the inhibition was 69.6% (active).

As for `O=C(COc1ccc(Br)cc1F)NC1CCN(Cc2ccccc2)CC1`, the inhibition is 38.4% (inactive).

For the compound `Cc1ccc(N(CCC(=O)O)S(=O)(=O)c2cccc(C(F)(F)F)c2)cc1`, the inhibition is -18.4% (inactive).

Regarding `O=C(COc1ccccc1)Nc1ccc(F)cc1`, the inhibition was -10.9% (inactive).

With `O=C(Nc1cc2c3c(c1)C1CCCC1CN3CC1CCCC21)c1ccc([N+](=O)[O-])cc1` (centres undefined), the inhibition is 82.1% (active).

For the compound `COc1ccc(-c2nc(CCNC(=O)c3ccc(Br)o3)cs2)cc1`, the inhibition was 9.33% (inactive).

For `Cc1c(-c2ccccc2)nc(N)c(C#N)c1-c1cccs1`, the inhibition is 0.738% (inactive).

Consider `O=C(NCCCN1CCOCC1)c1ccc([N+](=O)[O-])cc1[N+](=O)[O-]`, for which the inhibition is 64.7% (active).

On to `CCOC(=O)C[C@H]1c2ccc(C(F)(F)F)cc2S(=O)(=O)N1c1ccccc1`, for which the inhibition is -7.83% (inactive).

As for `CCc1ccccc1NC(=O)NCCN1CCCCC1`, the inhibition was 1.39% (inactive).

On to `FC(F)(F)c1ccc2c3n(nc2c1)CCN=C3c1ccc(Cl)cc1`, for which the inhibition was 1.67% (inactive).

`C/C(=N\NC(=O)Cc1ccc(Br)cc1)c1cccnc1`: the inhibition is -9.89% (inactive).

Consider `c1ccc(-c2nnc(N3CCOCC3)c3ccccc23)cc1`, for which the inhibition is -1.66% (inactive).

On to `COCCn1nnnc1C(c1cc2ccc(OC)cc2[nH]c1=O)N1CCc2ccccc2C1` (centres undefined), for which the inhibition is -9.17% (inactive).

Consider `Cc1cccc(NC(=O)c2sc(-c3ccccc3)nc2-c2ccc([N+](=O)[O-])cc2)c1`, for which the inhibition was 55.5% (active).

For `Cc1ccc(C(=O)OC(C)CN2CCOCC2)cc1` (centres undefined), the inhibition is -11.2% (inactive).

Regarding `COc1cccc2sc(N(CCCN(C)C)C(=O)CCS(=O)(=O)c3ccccc3)nc12`, the inhibition is -2.98% (inactive).

Take `Cc1c(Cl)c([N+](=O)[O-])nn1CCCC(=O)NC(C)c1ccccc1` (centres undefined): the inhibition is 6.9% (inactive).

As for `CN(C)CCOc1ccc(Cl)cc1C(C)(C)C`, the inhibition was 57.6% (active).

With `CN(CC(=O)Nc1ccccc1Cl)C(=O)c1ccccc1SCC(=O)N1CCCC1`, the inhibition was 2.13% (inactive).

On to `Cc1ccccc1-n1c(SCC(=O)NCc2cccs2)nnc1-c1ccncc1`, for which the inhibition was 9.95% (inactive).

`CC(Nc1nc(N2CCN(CCO)CC2)nc2ccccc12)c1ccccc1` (centres undefined): the inhibition is -7.35% (inactive).

As for `N#CCN(C(=O)COC(=O)C1CC2CCCC(C1)C2=O)c1ccccc1` (centres undefined), the inhibition was -10.6% (inactive).

`CCOC(=O)c1sc(=NC(=O)c2ccc(Br)cc2)n(C)c1C`: the inhibition was -5.34% (inactive).

As for `O=C(Nc1ccc(S(=O)(=O)N2CCCC2)cc1Cl)C1=COCCO1`, the inhibition is -14.4% (inactive).

On to `O=C(Nc1cc(-c2nc3ncccc3o2)ccc1Cl)c1ccco1`, for which the inhibition is -11% (inactive).

`COc1ccc(-c2ccc(Nc3ccc(S(=O)(=O)N4CCCC4)cc3)nn2)cc1OC`: the inhibition was 14.2% (inactive).

Regarding `CC1(C)S[C@@H]2[C@H](N=CN3CCCCCC3)C(=O)N2[C@H]1C(=O)O`, the inhibition was 4.45% (inactive).

Regarding `Cc1ccc2nc(N3CCN(C(=O)c4ccco4)CC3)sc2c1`, the inhibition is -3.92% (inactive).

For the compound `CC(NC(=O)c1cc2cc(Cl)ccc2oc1=N)c1ccccc1` (centres undefined), the inhibition was -3.32% (inactive).

Turning to `COc1ccc(CN2CCCC(CNC(=O)c3ccc(F)cc3)C2)cc1OC` (centres undefined), the inhibition was 45.9% (inactive).

On to `CC1=NCCN1S(=O)(=O)c1cccc([N+](=O)[O-])c1`, for which the inhibition is 7.48% (inactive).

As for `CC(C)=NN1C(=O)c2ccccc2NC1(C)C`, the inhibition was -9.69% (inactive).

As for `CC1(C)CC(=O)c2c(n(S(=O)(=O)c3ccccc3)c3ccc(NS(=O)(=O)c4ccccc4)cc23)C1`, the inhibition is 63.5% (active).

`O=C(CSc1nc2[nH]ncc2c(=O)[nH]1)Nc1ccc(F)cc1`: the inhibition is -0.401% (inactive).

On to `CC(=O)CC(CC(=O)NC1CCCCC1)c1ccccc1` (centres undefined), for which the inhibition is -21.8% (inactive).

As to `O=C(NCCCn1ccnc1)c1ccccc1F`, the inhibition was 7.44% (inactive).

Take `Cc1cc(C)c(S(=O)(=O)n2cc(C(C)C(N)C(=O)O)c3ccccc32)c(C)c1` (centres undefined): the inhibition was -6.09% (inactive).

With `CNC(=O)C(=O)N/N=C/c1ccccn1`, the inhibition is -8.15% (inactive).

Regarding `CCN1CCN(c2ccc(S(=O)(=O)N3CCCCC3)cc2NC(=O)c2cccc(NC(C)=O)c2)CC1`, the inhibition was 0.05% (inactive).

On to `CCCOc1ccc(C(=O)C(CCC(CNCC)C(=O)c2ccc(OCCC)cc2)CNCC)cc1` (centres undefined), for which the inhibition is 56% (active).

In the case of `CC(C)Cn1c(N)c(C(=O)NCc2cccs2)c2nc3ccccc3nc21`, the inhibition was 59.8% (active).

Turning to `O=C(COc1ccc2ccc(=O)oc2c1)NCC(O)c1ccccc1` (centres undefined), the inhibition is -12.4% (inactive).

On to `COc1cc(/C=C2/SC(=S)N(Cc3ccccc3)C2=O)cc(OC)c1O`, for which the inhibition was -5.6% (inactive).

For `Cc1csc(=O)n1CC(=O)OCC(=O)N(CC(C)C)c1c(N)n(Cc2ccccc2)c(=O)[nH]c1=O`, the inhibition is -7.8% (inactive).

`Cc1cccc(Nc2nc(-c3ccccc3)cs2)n1`: the inhibition was 18.7% (inactive).

Regarding `O=C(Nc1ccccc1Cl)Nc1cccc2cccnc12`, the inhibition was 3.14% (inactive).

Turning to `Cc1nc(N=C(N)N)nc2c(C)cccc12`, the inhibition is 56.5% (active).

As for `O=C(Nc1ccc(C(=O)O)cc1)/C(=C\c1ccccc1)NC(=O)c1ccc(Br)cc1`, the inhibition is -8.09% (inactive).

In the case of `O=C(N1CCCC1)C12CC3CC(C1)CC(C(=O)N1CCCC1)(C3)C2`, the inhibition was -14.8% (inactive).

Take `O=C(/C=C/Sc1ncn[nH]1)c1ccc(Cl)cc1`: the inhibition is 56.1% (active).

Regarding `Cc1ccc(S(=O)(=O)NCCC(=O)NNC(=O)C2COc3ccccc3O2)cc1` (centres undefined), the inhibition was 1.4% (inactive).

Take `COc1ccccc1/C=N/Nc1nc(C)c(C(C)=O)s1`: the inhibition was 6.16% (inactive).

Take `Brc1ccc(-c2csc(N/N=C/c3cccnc3)n2)cc1`: the inhibition is 69.8% (active).

In the case of `Cc1cc(C)c(NC(=O)C[N+](C)(C)CC(O)COc2cccc3ccccc23)c(C)c1` (centres undefined), the inhibition is 39.6% (inactive).

As for `CC(=O)c1ccc(S(=O)(=O)N2CCN(C(=O)/C=C/c3ccc4ccccc4n3)CC2)cc1`, the inhibition is 20.6% (inactive).
